# Experimental data: ChEMBL document CHEMBL1124096, “Potential anticonvulsants. 11. Synthesis and anticonvulsant activity of spiro[1,3-dioxolane-2,3'-indolin]-2'-ones and structural analogues” (J Med Chem, 1988)
# Tests used:
# Mus musculus [1] = species on record: Mus musculus; experiment: Phase II effective dose against mice for maximal electroshock seizure test (MES) for 0.25 hr of test time; format: functional
# Method in brief: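 Phase II quantification: time of peak effect first determined, then median effective dose in the MES test (corneal 60-cycle AC, 50 mA, 0.2 s) found at that time, 0.25 h. Compound given ip.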
# [2] = Protective index (TD50/ED50) for MES test in mice; format: ADME, organism-based; settings: mouse, in vivo; read-out: PI
# Method in brief: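 Protective index taken as TD50 (rotorod) divided by MES ED50. Both measured in Phase II at the time of peak effect, 0.25 h, after ip dosing.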
# [3] = Phase II effective dose against mice for toxicity test (TOX) for 0.25 hr of test time; format: organism-based; settings: mouse, in vivo
# Method in brief: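 Phase II: time of peak neurologic toxicity first determined. Median toxic dose then found by rotorod (1-in. knurled rod, 6 rpm, 1 min) at that time, 0.25 h. Compound given ip.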
# Mus musculus [4] = experiment: Ability to protect mice against neurotoxicity (rotarod test) at 300 mg/kg for 0.5 hr in Phase I; no. of animals protected/No. of animals tested 0/4; format: organism-based; parameters: dose 300 mg/kg; settings: in vivo
# [5] = Ability to protect mice against electrically induced seizures (MES) at 100 mg/kg for 0.5 hr in Phase I; no. of animals protected/No. of animals tested= 0/3; format: functional, organism-based; parameters: dose 100 mg/kg
# [6] = Ability to protect mice against electrically induced seizures (MES) at 300 mg/kg for 0.5 hr in Phase I; no. of animals protected/No. of animals tested= 0/1; format: functional, organism-based; parameters: dose 300 mg/kg
# [7] = Ability to protect mice against subcutaneous pentylenetetrazole seizures (sc-Met) threshold test at 300 mg/kg for 0.5 hr in Phase I; no. of animals protected/No. of animals tested= 0/1; format: functional, organism-based; parameters: dose 300 mg/kg
# [8] = Ability to protect mice against subcutaneous pentylenetetrazole seizures (sc-Met) threshold test at 100 mg/kg for 0.5 hr in Phase I; no. of animals protected/No. of animals tested= 0/1; format: functional, organism-based; parameters: dose 100 mg/kg
Structure (SMILES),ED50 (Mus musculus [1]) [mg/kg],selectivity ratio [2],TD50 at 0.25 h [3] [mg/kg],also measured
O=C1Nc2cccc(Cl)c2C12OCCO2,95.6,1.24,122,
O=C1Nc2ccc(Cl)cc2C12OCCO2,28,2.28,63.7,
O=C1N(CN2CCCCC2)c2ccccc2C12OCCO2,,1.39,187,
CN1C(=O)C2(OCCO2)c2ccccc21,90.9,1.3,118,
O=C1Nc2ccccc2C12SCCS2,174,,,
O=C1Nc2ccccc2C12OCCO2,69.8,1.87,130,
O=C1N(Cc2ccccc2)c2ccccc2C12OCCO2,,,,Ratio (Mus musculus [4]): no. of animals protected/No. of animals tested 0/4; Ratio [5]: no. of animals protected/No. of animals tested 0/4; Ratio [6]: no. of animals protected/No. of animals tested 0/4; Ratio [7]: no. of animals protected/No. of animals tested 0/4; Ratio [8]: no. of animals protected/No. of animals tested 0/4
COC1(OC)C(=O)Nc2ccccc21,82,2.47,203,
O=C1Nc2cc(Cl)ccc2C12OCCO2,72,1.68,121,
O=C1N(CN2CCOCC2)c2ccccc2C12OCCO2,90,1.89,170,
O=C1Nc2ccccc2C12OCCS2 (stereo unspecified),60.4,1.65,,
O=C1Nc2ccccc2C12OCCCO2,110,1.67,,
O=C1Nc2ccc(Br)cc2C12OCCO2,46.1,1.87,86.5,
